Measurements from article PMC10390885 (Clinical Cancer Research, 2023).
Several values for one entry are separate records, joined by “and”; a condition that tells them apart may be missing. Equal values may be shown once. Entries after “also recorded” stand apart in the source; their conditions may differ. Read-outs that look alike come from different tables or passages of the source.

Assays:
ER [1] = details: ER+ cell lines; preclinical studies; cited from earlier work
[2] = test system: postmenopausal women with ER+/HER2− locally advanced or metastatic breast cancer; experiment: Phase I safety: adverse events; type: in vivo, human
In short: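 Oral tablets were given as a single lead-in dose on day −7, then once daily from day 1 in 28-day cycles. Escalation used a 3+3 design, starting at 600 mg/day with 400 mg steps, plus an expansion cohort at 1,400 mg/day. DLT window ran from day −7 through cycle 1 (35 days). AEs were graded by NCI CTCAE v4.0. All patients dosed on cycle 1 day 1 were included, summarised descriptively.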

ER [3] = experiment: [18F]-fluoroestradiol; type: in vivo, human; details: cycle 2 day 3 vs baseline; 9 patients with FES-avid disease; 600, 1,000, 1,400 mg
ER [4] = experiment: IHC of ER protein in baseline and on-treatment biopsies; type: in vivo, human; details: on-treatment (cycle 2 or 3, day 8) vs baseline biopsies
In short: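 Baseline and on-treatment tumour biopsies (cycle 2 or 3, day 8) were stained for ER by IHC in one laboratory and scored by one pathologist. H-score (0–300) = 3×% strong-intensity nuclei + 2×% intermediate + 1×% weak nuclei among tumour cells. Paired samples only.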

[5] = test system: ER+/HER2− advanced or metastatic breast cancer; experiment: Antitumor activity by RECIST v1.1; type: in vivo, human
[6] = test system: PIK3CA/AKT1 mutations in ctDNA; experiment: ctDNA BEAMing digital PCR, PIK3CA/AKT1 mutant allele frequency; type: in vivo, human; details: first postbaseline ctDNA sample (cycle 3 day 1 or end-of-treatment)
In short: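 Hotspot mutations were measured in plasma ctDNA by BEAMing digital PCR: AKT1 E17K and PIK3CA C420R, E542K, E545G/K, Q546K, M1043I, H1047L/R/Y. Mutant allele fraction at baseline was compared with the first available post-baseline sample (cycle 3 day 1 or end of treatment) in paired samples.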

ESR1 mutations in ctDNA = experiment: FACT next-generation sequencing ctDNA assay; type: in vivo, human; details: 1,400 mg; vs 52% pretreatment
[7] = test system: ESR1 mutant and wild-type patient-derived xenograft models of ER+ breast cancer; details: preclinical, cited from earlier work
ER [8] = details: preclinical studies; cited from earlier work
[9] = test system: advanced ER-positive HER2-negative breast cancer; details: cited from earlier work
[10] = N = 42, considered related to study drug, any grade
[11] = N = 42, considered related to study drug, grade 3
[12] = N = 42, regardless of causality, any grade
[13] = N = 42, regardless of causality, grade 3

CC/C(=C(/c1ccc(/C=C/C(=O)O)cc1)c1ccc2[nH]ncc2c1)c1ccc(F)cc1Cl [GDC-0810, reference compound]
ER antagonist/agonist profile (ER [1]): partial agonism

CC1=C(c2cccc(O)c2)[C@H](c2ccc(OCCN3CC(CF)C3)cc2)Oc2ccc(O)cc21 [GDC-0927]
AEs leading to withdrawal ([2]; N = 42): no reports and None
Deaths ([2]; N = 42): no deaths; also recorded: no reports
Dose modifications due to AEs ([2]; N = 42): no dose modifications
Grade 4 or grade 5 AEs ([2]; N = 42): no grade 4 or grade 5 AEs; also recorded: no grade 4 or 5 AEs
Treatment-related serious adverse events (SAE) ([2]; N = 42): no reports
Patients with any adverse events ([2]; N = 42, 600-1,400 mg once daily oral, regardless of causality, any grade): 37 n (%) and 37 (88) n (%)
Constipation [2, 10]: 6 n (%) and 6 (14) n (%)
Diarrhea [2, 10]: 5 n (%) and 5 (12) n (%)
Fatigue [2, 10]: 5 n (%) and 5 (12) n (%)
Hot flush [2, 10]: 8 n (%) and 8 (19) n (%)
Nausea [2, 10]: 8 n (%) and 8 (19) n (%)
Patients with at least one adverse event [2, 10]: 30 n (%) and 30 (71) n (%)
Total number of events [2, 10]: 109
Constipation [2, 11]: 0 n (%)
Diarrhea [2, 11]: 0 n (%)
Fatigue [2, 11]: 0 n (%)
Hot flush [2, 11]: 0 n (%)
Nausea [2, 11]: 0 n (%)
Patients with at least one adverse event [2, 11]: 0 n (%)
Total number of events [2, 11]: 0
Anemia [2, 12]: 6 n (%) and 6 (14) n (%)
Arthralgia [2, 12]: 8 n (%) and 8 (19) n (%)
Aspartate aminotransferase (AST) increased [2, 12]: 5 (12) n (%)
Asthenia [2, 12]: 5 (12) n (%)
Back pain [2, 12]: 7 n (%) and 7 (17) n (%)
Constipation [2, 12]: 9 n (%) and 9 (21) n (%)
Cough [2, 12]: 5 (12) n (%)
Diarrhea [2, 12]: 9 n (%) and 9 (21) n (%)
Fatigue [2, 12]: 8 n (%) and 8 (19) n (%)
Headache [2, 12]: 6 n (%) and 6 (14) n (%)
Hot flush [2, 12]: 8 n (%) and 8 (19) n (%)
Nausea [2, 12]: 14 n (%) and 14 (33) n (%)
Pain in extremity [2, 12]: 5 (12) n (%)
Vomiting [2, 12]: 7 n (%) and 7 (17) n (%)
Anemia [2, 13]: 0 n (%)
Arthralgia [2, 13]: 0 n (%)
Aspartate aminotransferase (AST) increased [2, 13]: 0 n (%)
Asthenia [2, 13]: 1 (2) n (%)
Back pain [2, 13]: 2 n (%) and 2 (5) n (%)
Constipation [2, 13]: 0 n (%)
Cough [2, 13]: 0 n (%)
Diarrhea [2, 13]: 0 n (%)
Fatigue [2, 13]: 0 n (%)
Headache [2, 13]: 0 n (%)
Hot flush [2, 13]: 0 n (%)
Nausea [2, 13]: 0 n (%)
Pain in extremity [2, 13]: 0 n (%)
Patients with any adverse events [2, 13]: 9 (21) n (%)
Vomiting [2, 13]: 0 n (%)
Patients with AEs that led to dose interruptions ([2]; N = 42, seven patients): 17%
Patients with at least one SAE considered unrelated to GDC-0927 ([2]; N = 42, seven patients): 17%
Patients with AEs of special interest (grade 2 deep vein thrombosis, grade 2 jugular vein thrombosis) ([2]; N = 42, two patients, both considered unrelated): 5%
DLTs ([2]; day −7 through first cycle (35 days), 600-1,400 mg/day): no reports of DLTs
MTD ([2]; oral once daily, doses up to the MAD of 1,400 mg/day): not reached
Reduction in FES uptake (ER [3]): > 90%
Reduction in ER expression (ER protein, IHC), average (ER [4]): approximately 40%
Confirmed complete or partial responses ([5]; N = 42): no complete or partial responses; also recorded: no confirmed CRs or PRs
Patients with confirmed best overall response of non-CR/PD ([5]; five patients, all at 1,400 mg): 14%
Patients achieving clinical benefit ([5]; patients with baseline ctDNA ESR1 mutation(s), six of 22): 27%
Patients achieving clinical benefit ([5]; patients without detectable baseline ctDNA ESR1 mutations, 6 of 20): 30%
Patients with decline in PIK3CA/AKT1 MAF [6]: 8 of 13
Prevalence of ESR1 mutations in on-treatment samples (ESR1 mutations in ctDNA): 35%
Tolerability at efficacious dose range ([7]; 10–100 mg/kg/day): well tolerated
Antitumor activity in xenograft models ([7]; ER+ breast cancer xenograft models): induces tumor regression; also recorded: dose-dependent antitumor activity
In vivo efficacious dose range [7]: 10 to 100 mg/kg/day
ER antagonist/agonist profile (ER [1]): full antagonist profile
ER degradation (ER [1]): ER degradation in all ER^+ cell lines tested
ER agonism in the uterus (ER [8]): lacked ER agonism

C[C@@H]1Cc2c(ccc3[nH]ncc23)[C@@H](c2ccc(NC3CN(CCCF)C3)cn2)N1CC(F)(F)F [camizestrant]
Median PFS ([9]; SERENA-2, camizestrant 75 mg): 7.2 months
Median PFS ([9]; SERENA-2, camizestrant 150 mg): 7.7 months

C[C@]12CC[C@@H]3c4ccc(O)cc4C[C@@H](CCCCCCCCC[S+]([O-])CCCC(F)(F)C(F)(F)F)[C@H]3[C@@H]1CC[C@@H]2O (stereo partly drawn) [fulvestrant]
Median PFS ([9]; SERENA-2, patients treated with fulvestrant): 3.7 months
